Reference: ChEMBL document CHEMBL1138743, “Discovery of novel heteroarylazoles that are metabotropic glutamate subtype 5 receptor antagonists with anxiolytic activity” (J Med Chem, 2004)

How the values were obtained:
[1] = target: Metabotropic glutamate receptor 5 (Homo sapiens, UniProt P41594); assay: Inhibitory concentration towards human glutamate receptor 5 in calcium flux assay; assay type: functional
Summary of the method: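 Ltk cells stably expressing human recombinant mGlu5; glutamate as agonist. Cytosolic Ca2+ changes read by fura-2 fluorescence in an automated format. IC50 given as geometric mean with limits and replicate number.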

[2] = target: Metabotropic glutamate receptor 5 (Rattus norvegicus, UniProt P31424); assay: Displacement of [3H]3-methoxy-5-(pyridin-2-ylethynyl)pyridine from glutamate 5 receptor of rat cortical membranes; assay type: cell membranes, Membrane
Summary of the method: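 Native mGlu5 in rat cortical membranes; displacement of bound [3H]-3-methoxy-5-(pyridin-2-ylethynyl)pyridine by test compound. Ki given as geometric mean with lower and upper limits and number of replicates.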

[3] = Plasma clearance in rat; assay type: ADME, organism-based; conditions: read-out: Clp
Summary of the method: (§1)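 Sprague-Dawley rats given 2 mg/kg iv (n = 2/group) and 10 mg/kg po (n = 3/group). Clearance, volume of distribution, half-life and oral bioavailability derived from plasma concentration profiles.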

[4] = Half life in rat; assay type: ADME; conditions: in vivo; summary of the method: as §1
[5] = Volume of distribution in rat; assay type: ADME, organism-based; conditions: in vivo; summary of the method: as §1
[6] = Maximum concentration in rat when administered at 10 mg/kg perorally; assay type: ADME, organism-based; set-up: dose 10 mg/kg, route oral; conditions: in vivo, po
Summary of the method: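 Sprague-Dawley rats dosed 10 mg/kg po (n = 3/group); maximum plasma concentration recorded.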

[7] = Bioavailability in rat; assay type: ADME, organism-based; conditions: in vivo; summary of the method: as §1
[8] = Brain level after 1 hr following 3 mg/kg dose administered intraperitoneally; assay type: ADME, organism-based; set-up: dose 3 mg/kg, route intraperitoneal; conditions: rat, ip
Summary of the method: (§2)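 Rats given 3 mg/kg ip; plasma and brain concentrations measured at 1 h after dosing.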

[9] = system: Rattus norvegicus; assay: In vivo receptor occupancy was determined in rats administered perorally after 2 hr; assay type: functional; conditions: po
Summary of the method: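 Sprague-Dawley rats dosed orally (n = 5–7/group); tail-vein radioligand given at Tmax, 2 h post-dose. Animals killed 1 min later and brain-bound tracer quantified. Occupancy ED50 from dose–response.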

[10] = system: Rattus norvegicus; assay: In vivo receptor occupancy was determined in rats administered intraperitoneally after 1 hr; assay type: functional; conditions: ip
[11] = Plasma level after 1 hr following 3 mg/kg dose administered intraperitoneally; assay type: ADME, organism-based; set-up: dose 3 mg/kg, route intraperitoneal; conditions: rat, ip, read-out: Plasma Level; summary of the method: as §2
[12] = Plasma level after 1 hr following 10 mg/kg dose administered intraperitoneally; assay type: ADME, organism-based; set-up: dose 10 mg/kg, route intraperitoneal; conditions: rat, ip, read-out: Plasma Level
Summary of the method: (§3)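 Rats given 10 mg/kg ip; plasma and brain concentrations measured at 1 h after dosing.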

[13] = Brain level after 1 hr following 10 mg/kg dose administered intraperitoneally; assay type: ADME, organism-based; set-up: dose 10 mg/kg, route intraperitoneal; conditions: rat, ip; summary of the method: as §3
[14] = system: Rattus norvegicus; assay: Blockage of fear-conditioning in rats determined in the fear-potentiated startle (FPS) model of anxiety administered perorally after 1 hr; assay type: functional; conditions: po
Summary of the method: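 Fear-potentiated startle in Wistar rats (n = 8/group), acute oral dosing, tested 1 h after administration. Startle amplitude compared in dark versus light; ED50 for blocking fear expression.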

[15] = system: Rattus norvegicus; assay: In vivo receptor occupancy was determined in rats administered perorally after 30 min; assay type: functional; conditions: po, 0.5 h

Metabotropic glutamate receptor 5 (Homo sapiens, UniProt P41594), sequence (P41594 whole entry): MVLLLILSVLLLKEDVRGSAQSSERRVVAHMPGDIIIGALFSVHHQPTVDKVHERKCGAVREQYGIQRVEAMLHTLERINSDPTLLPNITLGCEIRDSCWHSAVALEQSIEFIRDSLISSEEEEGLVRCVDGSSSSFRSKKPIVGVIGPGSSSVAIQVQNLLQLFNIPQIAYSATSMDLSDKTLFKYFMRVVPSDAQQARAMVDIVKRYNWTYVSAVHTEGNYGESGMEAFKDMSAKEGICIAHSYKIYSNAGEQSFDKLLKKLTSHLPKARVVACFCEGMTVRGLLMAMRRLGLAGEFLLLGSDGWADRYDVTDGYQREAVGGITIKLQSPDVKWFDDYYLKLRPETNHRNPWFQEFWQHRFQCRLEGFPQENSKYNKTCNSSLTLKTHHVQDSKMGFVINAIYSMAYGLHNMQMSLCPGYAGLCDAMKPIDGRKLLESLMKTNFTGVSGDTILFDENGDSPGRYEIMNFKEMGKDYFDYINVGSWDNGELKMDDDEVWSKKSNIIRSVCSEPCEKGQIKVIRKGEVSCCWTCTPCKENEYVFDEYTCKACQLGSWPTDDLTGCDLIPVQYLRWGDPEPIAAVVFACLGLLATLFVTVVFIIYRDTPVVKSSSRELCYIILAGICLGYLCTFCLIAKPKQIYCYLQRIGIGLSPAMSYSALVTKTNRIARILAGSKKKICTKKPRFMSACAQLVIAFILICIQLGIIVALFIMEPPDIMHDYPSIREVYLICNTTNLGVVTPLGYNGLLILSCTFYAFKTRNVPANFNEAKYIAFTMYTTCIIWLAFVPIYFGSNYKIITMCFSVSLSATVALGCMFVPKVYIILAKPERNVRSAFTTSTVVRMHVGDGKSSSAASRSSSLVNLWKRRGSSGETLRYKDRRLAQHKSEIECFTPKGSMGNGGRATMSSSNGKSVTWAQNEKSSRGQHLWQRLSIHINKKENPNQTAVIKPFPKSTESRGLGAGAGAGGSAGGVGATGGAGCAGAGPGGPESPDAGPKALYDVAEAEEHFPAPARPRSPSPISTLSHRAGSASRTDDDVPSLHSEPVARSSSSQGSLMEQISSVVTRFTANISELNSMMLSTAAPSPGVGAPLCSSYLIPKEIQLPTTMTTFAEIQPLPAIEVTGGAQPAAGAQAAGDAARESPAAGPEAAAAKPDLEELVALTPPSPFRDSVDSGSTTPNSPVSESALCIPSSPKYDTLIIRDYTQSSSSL
Metabotropic glutamate receptor 5 (Rattus norvegicus, UniProt P31424), sequence (P31424 whole entry): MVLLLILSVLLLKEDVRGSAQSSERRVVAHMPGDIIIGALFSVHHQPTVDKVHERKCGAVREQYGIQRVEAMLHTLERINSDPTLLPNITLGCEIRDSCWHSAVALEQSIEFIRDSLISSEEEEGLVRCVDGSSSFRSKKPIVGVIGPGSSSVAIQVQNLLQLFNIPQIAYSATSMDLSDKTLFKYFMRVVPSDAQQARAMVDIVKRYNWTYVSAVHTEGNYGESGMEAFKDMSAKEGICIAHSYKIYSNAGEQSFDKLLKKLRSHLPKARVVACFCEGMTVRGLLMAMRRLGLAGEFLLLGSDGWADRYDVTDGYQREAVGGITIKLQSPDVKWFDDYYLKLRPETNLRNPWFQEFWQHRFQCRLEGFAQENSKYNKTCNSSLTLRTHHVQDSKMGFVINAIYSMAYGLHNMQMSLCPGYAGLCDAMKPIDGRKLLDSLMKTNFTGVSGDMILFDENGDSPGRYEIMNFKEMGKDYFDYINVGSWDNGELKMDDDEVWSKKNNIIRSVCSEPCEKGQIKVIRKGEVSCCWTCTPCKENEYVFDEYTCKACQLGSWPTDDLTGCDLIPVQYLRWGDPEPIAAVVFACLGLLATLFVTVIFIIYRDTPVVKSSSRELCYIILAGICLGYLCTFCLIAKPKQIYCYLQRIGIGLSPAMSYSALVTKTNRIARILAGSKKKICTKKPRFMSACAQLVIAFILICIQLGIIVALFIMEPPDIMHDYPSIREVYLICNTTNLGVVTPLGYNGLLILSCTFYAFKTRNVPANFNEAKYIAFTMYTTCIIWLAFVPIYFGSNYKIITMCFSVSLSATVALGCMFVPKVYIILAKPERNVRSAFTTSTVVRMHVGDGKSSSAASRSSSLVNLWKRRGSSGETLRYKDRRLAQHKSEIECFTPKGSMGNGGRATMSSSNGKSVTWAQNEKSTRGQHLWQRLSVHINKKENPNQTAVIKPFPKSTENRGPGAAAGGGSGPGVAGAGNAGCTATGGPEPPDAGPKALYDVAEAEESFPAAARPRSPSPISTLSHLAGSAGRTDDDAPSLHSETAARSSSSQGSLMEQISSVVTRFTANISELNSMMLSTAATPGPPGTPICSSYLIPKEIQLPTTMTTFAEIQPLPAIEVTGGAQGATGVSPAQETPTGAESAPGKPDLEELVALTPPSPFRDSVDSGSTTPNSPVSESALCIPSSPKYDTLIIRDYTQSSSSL

IC50 [1] [nM]	Ki [2] [nM]	clearance [3] [mL/min/kg]	Cmax [6] [nM]	SMILES	also measured
440	530			N#Cc1cccc(-n2ccc(-c3ccccn3)n2)c1	
3600	> 600			N#Cc1cccc(-c2ccn(-c3ccccn3)n2)c1	
890	> 630			N#Cc1cccc(-c2cnn(-c3ccccn3)c2)c1	
> 10000	> 630			N#Cc1cccc(-c2cn(-c3ccccn3)nn2)c1	
980	> 600			N#Cc1cccc(-n2cc(-c3ccccn3)nn2)c1	
210	200	15.1	2700	N#Cc1cccc(-c2cnn(-c3ccccn3)n2)c1	half-life [4]: 1.7 h; Vd [5]: 1 L/kg; bioavailability [7]: 13%
80	300	15.7	600	N#Cc1cccc(-n2ncc(-c3ccccn3)n2)c1	half-life [4]: 2.5 h; Vd [5]: 1.1 L/kg; bioavailability [7]: 3%
4	10	16.9	2500	N#Cc1cc(F)cc(-n2nnc(-c3ccccn3)n2)c1	concentration at 1 h [8]: 2400 nM; ED50 [9]: 3.6 mg/kg; ED50 [10]: 1.3 mg/kg; concentration at 1 h [11]: 2700 nM; Vd [5]: 1.1 L/kg; bioavailability [7]: 26%
140	250	9.7	1200	N#Cc1cccc(-n2cc(-c3ccccn3)cn2)c1	half-life [4]: 5.5 h; Vd [5]: 3.7 L/kg; bioavailability [7]: 3%
6150	> 600			N#Cc1cccc(-c2ncn(-c3ccccn3)n2)c1	
690	> 600			N#Cc1cccc(-n2cnc(-c3ccccn3)n2)c1	
4620	> 600			N#Cc1cccc(-c2ccn(-c3ccccn3)c2)c1	
190	> 600	32.5	900	N#Cc1cccc(-n2ccc(-c3ccccn3)c2)c1	half-life [4]: 1.7 h; Vd [5]: 3.6 L/kg; bioavailability [7]: 4%
	490			N#Cc1cccc(-c2nc(-c3ccccn3)no2)c1	
> 10000	> 600			N#Cc1cccc(-c2cn(-c3ccccn3)cn2)c1	
1150	> 600			N#Cc1cccc(-n2cnc(-c3ccccn3)c2)c1	
70	190	32.9	5800	N#Cc1cccc(-n2nnc(-c3ccccn3)n2)c1	ED50 [10]: 3 mg/kg; concentration at 1 h [12]: 10500 nM; concentration at 1 h [13]: 15300 nM; ED50 [14]: 5.4 mg/kg; ED50 [15]: 3 mg/kg
270	450			N#Cc1cccc(-c2nnn(-c3ccccn3)n2)c1	
